Measured values from paper PMC8842743 (Journal of Alzheimer's Disease Reports, 2022).

Assays:
[1] = system: CSF Aβ1–40, Aβ1–42, sAβPPα, sAβPPβ in healthy subjects; experiment: Clinical multiple-dose CSF pharmacodynamics; format: in vivo, human
[2] = molecular target: T1, Renin recombinant human enzyme (Homo sapiens, UniProt P00797); experiment: Renin FRET assay; format: biochemical; details: read-out: Renin FRET Assay Absolute IC50; n = 1/2; value (SD)
T1 sequence (P00797 67-406): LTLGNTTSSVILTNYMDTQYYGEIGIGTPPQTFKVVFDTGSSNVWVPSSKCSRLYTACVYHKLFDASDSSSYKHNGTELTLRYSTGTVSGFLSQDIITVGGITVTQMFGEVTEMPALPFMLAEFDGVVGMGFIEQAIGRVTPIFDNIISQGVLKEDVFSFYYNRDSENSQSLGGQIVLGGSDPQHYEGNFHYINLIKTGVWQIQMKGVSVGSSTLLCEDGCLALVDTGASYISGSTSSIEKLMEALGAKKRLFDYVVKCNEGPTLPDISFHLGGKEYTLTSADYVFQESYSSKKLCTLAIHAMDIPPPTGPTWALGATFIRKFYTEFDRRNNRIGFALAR

[3] = system: CSF Aβ1–40 and Aβ1–42 in healthy subjects; experiment: Clinical single-dose CSF Aβ pharmacodynamics; format: in vivo, human
How it was run: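 Healthy subjects received single doses of 1.6, 10 or 26 mg or placebo. Serial CSF was drawn through an indwelling subarachnoid lumbar catheter from 4 h pre-dose to 36 h post-dose. For each subject, the time of the lowest observed Aβ1–40 and Aβ1–42 concentration, the change from baseline at nadir and the 24 h time-averaged change from baseline were reported.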

[4] = system: PDAPP primary cortical neurons; experiment: PDAPP neuronal cytotoxicity; format: cell-based, mouse
How it was run: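 Primary cortical neurons from gestational-day-16 PDAPP (APP V717F) embryos were grown at 15×10^4 cells/well in DMEM/F12 (1:1) with B27. Cells were exposed to test compound for 24 h at 37°C. Viability was read by MTT assay as absorbance at 595 nm.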

[5] = Clinical single-dose plasma pharmacokinetics; format: in vivo, human; details: for Cmax / AUC (0∞) / t1/2 / CLR: geometric mean (CV%); for tmax: median (range)
How it was run: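 Healthy subjects received single oral doses of placebo or 0.1 mg (n = 3 per group), or 0.4, 1.6, 5, 15 or 45 mg (n = 8 per group). Plasma was sampled immediately pre-dose and up to 120 h post-dose. Reported parameters were Cmax, tmax, terminal t1/2, AUC0–∞, clearance and apparent volume of distribution.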

[6] = Brain homogenate protein binding; format: in vitro ADME, mouse; details: equilibrium dialysis
How it was run: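 Fraction unbound was determined in vitro by equilibrium dialysis of mouse brain homogenate or dog plasma. Unbound concentrations were derived by multiplying the total measured concentrations by this fraction unbound.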

[7] = Plasma and CSF pharmacokinetics in beagle dogs; format: in vivo, dog
[8] = 1 mg daily for 14 days, 24 h after final dose
[9] = 26 mg daily for 14 days, samples below LLOQ assigned one-half the LLOQ

IC50 [2]: > 14 µM
Renal clearance ([5]; healthy subjects, across dose levels): approximately 1 L/h
Apparent oral clearance ([5]; healthy subjects, across dose levels except 15 mg): approximately 26 L/h
terminal t1/2 ([5]; healthy subjects, single oral doses, plasma): approximately 20 h
Cmax ([5]; single dose 0.1 mg, n = 3): 0.169 (50) ng/mL
tmax ([5]; single dose 0.1 mg): 3.08 (3.00–6.00) h
Cmax ([5]; single dose 0.4 mg, n = 8): 0.486 (81) ng/mL
tmax ([5]; single dose 0.4 mg): 3.55 (3.00–8.00) h
Cmax ([5]; single dose 1.6 mg, n = 8): 2.89 (70) ng/mL
AUC (0∞) ([5]; single dose 1.6 mg): 60.6 (49) ng·h/mL
t1/2 ([5]; single dose 1.6 mg): 23.0 (21) h
tmax ([5]; single dose 1.6 mg): 3.00 (3.00–4.00) h
Cmax ([5]; single dose 5 mg, n = 8): 7.91 (56) ng/mL
AUC (0∞) ([5]; single dose 5 mg): 197 (38) ng·h/mL
CLR ([5]; single dose 5 mg): 1.09 (64) L/h
t1/2 ([5]; single dose 5 mg): 19.8 (42) h
tmax ([5]; single dose 5 mg): 4.03 (2.90–24.12) h
Cmax ([5]; single dose 15 mg, n = 8): 21.3 (77) ng/mL
AUC (0∞) ([5]; single dose 15 mg): 393 (84) ng·h/mL
CLR ([5]; single dose 15 mg): 0.829 (37) L/h
t1/2 ([5]; single dose 15 mg): 19.5 (25) h
tmax ([5]; single dose 15 mg): 3.01 (1.98–4.00) h
Cmax ([5]; single dose 45 mg, n = 8): 92.5 (47) ng/mL
AUC (0∞) ([5]; single dose 45 mg): 1680 (34) ng·h/mL
CLR ([5]; single dose 45 mg): 1.03 (53) L/h
t1/2 ([5]; single dose 45 mg): 21.5 (19) h
tmax ([5]; single dose 45 mg): 2.54 (2.00–4.07) h
free fraction in brain homogenate [6]: 0.026
mean CSF AUC (3–9 h) ([7]; 1.5 mg/kg oral): 0.025 µM·h
mean free plasma AUC (3–9 h) ([7]; 1.5 mg/kg oral): 0.028 µM·h
plasma AUC(0-∞) ([7]; 1.5 mg/kg oral, mean±SD): 10.812 ± 5.195 µM·h
Cmax ([7]; read-out: maximum plasma concentration (Cmax), 1.5 mg/kg oral, mean±SD): 2990 ± 750 nM
SMILES: COc1cnc(C(=O)Nc2ccc(F)c([C@]34CN(c5ncc(F)cn5)C[C@H]3CSC(N)=N4)c2)cn1 [LY3202626]
decrease in CSF Aβ1–40 from baseline [1, 8]: approximately 50%
decrease in CSF Aβ1–42 from baseline [1, 8]: approximately 50%
lowering of CSF Aβ species, modeling of the clinical data ([1]; 12 mg QD): at least 90%
increase in CSF sAβPPα from baseline ([1]; 26 mg daily for 14 days): 111%
reduction in CSF sAβPPβ from baseline ([1]; 26 mg daily for 14 days): 92.7%
reduction in CSF Aβ1–40 from baseline [1, 9]: approximately 94%
reduction in CSF Aβ1–42 from baseline [1, 9]: approximately 94%
decrease in CSF sAβPPβ ([1]; multiple doses of 6 mg): more than 70%
CSF Aβ1–42 mean reduction from baseline at nadir ([3]; single dose 1.6 mg): –33.4%
time of mean nadir of CSF Aβ1–42 ([3]; single dose 1.6 mg): approximately 10 h
CSF Aβ1–42 mean reduction from baseline at nadir ([3]; single dose 26 mg): –71.6%
time of mean nadir of CSF Aβ1–42 ([3]; single dose 26 mg): approximately 28 h
EC50 ([4]; read-out: EC50 for inducing cytotoxicity in PDAPP neurons, MTT): > 100 µM
IC50 ([4]; read-out: PDAPP 1° Neuron Cytotox Relative IC50, n = 1/7): > 100 µM
